Compound activity (PubChem BioAssay)
HMGR II inh: inhibitors of class II HMG-CoA reductase from Enterococcus faecalis; inhibition, % at 10 µM; purified E. faecalis HMGR, NADPH absorbance 340 nm kinetic; 0.41% of 190,000 active; AID 1066;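 active = inhibition above a set limit, the median over all tested compounds plus 3 SD, cut at about 9.5% in these data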;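 note: enzyme runs in reverse so mevalonate oxidation gives rising NADPH absorbance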
Insulin prom inh: TRM-6 insulin promoter activity inhibition | TRM-6 cells (human fetal islet line), insulin promoter-eGFP reporter, imaging; reporter expression induced with tamoxifen | inhibition, % at 2 µM | 0.9% of 130,000 active | AID 1273;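 active = inhibition above the mean plus 3 SD, with well images judged a real hit on visual review, cut at about 60% in these data, passing the limit was not always enough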
RAM inhibit: yeast RAM network inhibition; S. cerevisiae dse1pr::URA3 reporter, 5-FOA growth OD615, 2 d; analog-sensitive cbk1-as2 kinase mutant strain; inhibition, % at 50 µM; 1.8% of 190,000 active;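 active = inhibition above a set limit, 3 SD over mean compound inhibition, cut at about 8.4% in these data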;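 note: inhibition rescues growth on 5-FOA so higher OD means more RAM inhibition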
Yeast life ext: yeast lifespan extension; S. cerevisiae growth with nicotinamide, OD615; deaD strain in restrictive glucose medium; inhibition of the nicotinamide effect, % at 10 µM; 0.68% of 130,000 active; AID 775;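 active = inhibition above a set limit, placed 3 SD over the median of all compounds, cut at about 26% in these data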
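System: Modified budding yeast, DeaD strain | Buffer or medium: Restrictive glucose medium | Also added: 1.5 mM nicotinamide | Doses: 10 µM single point, 0.25% DMSO | Schedule: 48 h compound exposure at 30 °C, humidified | Detection: Absorbance at 615 nm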
BB579 growth dn: yeast BB579 growth reduction in restrictive medium. inhibition, % at 10 µM. 0.51% of 140,000 active. S. cerevisiae BB579 growth, OD615, 48 h. AID 804;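 active = inhibition above a set limit, 3 SD over the mean compound inhibition, cut at about 44% in these data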
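System: Saccharomyces cerevisiae DeaD strain BB579, replicative lifespan model yeast. Buffer or medium: restrictive glucose-based CSMM-D medium. Doses: one dose, 10 µM compound with 0.25% DMSO. Timing: 4 h preincubation and 48 h exposure at 30 °C. Detection: turbidity as optical density at 615 nm. Benchmarks: amphotericin B 10 µg/mL, positive.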
Hits are given with their value; - = inactive; . = no result shown. Rows were chosen to be rich in hits. Some 3.7% of all compounds tested hit in one or more screens of this group.

SMILES | HMGR II inh | Insulin prom inh | RAM inhibit | Yeast life ext | BB579 growth dn
O=C(C/C=N/OCc1ccc(F)cc1Cl)c1cnc(-c2ccccc2)s1 | 11.1 | - | 9.7 | - | -
O=C1OC(/C=C/c2ccc(Cl)cc2Cl)=NC/1=C\c1cccs1 | - | . | 9.5 | - | -
Cc1ccc2cc(C)c3nnc(SCC(=O)c4cccs4)n3c2c1C | - | - | - | - | -
COc1cc(Nc2ccc(C(=O)O)cc2[N+](=O)[O-])cc(OC)c1 | - | - | 10 | - | -
COc1cc(/C=C(/C#N)c2ccccc2F)ccc1OCc1ccccc1 | - | . | 10 | - | -
O=C(/C=C/c1ccc(O)c(O)c1)c1ccc(S(=O)(=O)N2CCCCCC2)cc1 | - | - | 9.4 | - | -
O=[N+]([O-])c1ccc(Oc2c(F)c(F)nc(N3CCCC3)c2F)cc1 | - | - | - | - | -
c1ccc(C2=Nc3cccnc3C(c3ccccc3)=NN2)cc1 | - | - | - | . | .
COc1cc(/C=C/C(=O)OCC(=O)Nc2ccc(NC(C)=O)cc2)cc(S(=O)(=O)N2CCc3ccccc32)c1OC | - | . | 10 | . | .
CCCC(C)NC(=O)COc1ccc(Sc2ccc(OCC(=O)NC(C)CCC)cc2)cc1 (stereo not given) | - | - | 10.5 | - | -
CC1(C)Nc2ccccc2N(Cc2ccc([N+](=O)[O-])cc2)C1=O | - | . | - | . | .
O=C(O)/C=C/C(=O)NCCCc1ccccc1 | - | . | - | . | .
CCOC(=O)[C@H](CCc1ccccc1)N[C@@H](C)C(=O)N1CCC[C@H]1C(=O)O | - | 67 | - | - | -
Cc1cc(OC(C)C(=O)N/N=C/CC(C)c2ccccc2)ccc1Cl (stereo not given) | - | - | - | - | -
COc1ccc(NC(=O)CSc2nnc(-c3ccccc3)n2Cc2ccco2)c(OC)c1 | - | . | - | - | -
O=C(CC1SC2=NCCN2C1=O)Nc1ccc(Cl)cc1 (stereo not given) | - | 77 | - | - | -
COCC(=O)Nc1cc(OC)ccc1OC | - | - | - | - | -
CCO/C=C1/C(=O)N(Cc2ccccc2)C(=O)c2ccccc21 | - | - | - | 32 | -
CN(C)c1ccc(/C=C/c2ccc3c4ccccc4ccc3[n+]2-c2ccccc2)cc1 | - | . | - | . | .
O=C(Nc1ccc(Cl)cc1)NC1CCCC1Cc1ccco1 (stereo not given) | - | . | 8.8 | - | -
COc1ccc(Nc2nnc(Cc3ccc(Cl)cc3)c(=O)[nH]2)c(OC)c1 | - | . | - | - | -
CCc1ccccc1NC(=O)c1ccc(NS(C)(=O)=O)cc1 | - | . | - | . | .
CCCCCC(=O)N/N=C(\C)c1ccc(Cl)cc1 | - | 100 | - | - | -
Cc1ccc(-c2cc(C(=O)NCc3ccccn3)c3ccccc3n2)cc1C | - | - | - | - | -
Cc1ccc(C)c2c1cc(C)c1nnc(SCC(=O)c3cccs3)n12 | - | - | 11.2 | - | -
SMILES | HMGR II inh | Insulin prom inh | RAM inhibit | Yeast life ext | BB579 growth dn
NNC(=O)C1CC1c1ccc(Cl)cc1 (stereo not given) | 19 | - | - | - | -
Cc1nn(-c2ccccc2)c(C)c1/C=C1\C(=O)N(C)C(=S)N1C | - | - | - | . | .
COc1ccc(NC(=O)c2nc3ccccc3s2)cc1 | - | - | - | - | -
CCN(CC)S(=O)(=O)c1ccc(C)c(NC(=S)Nc2cccc(S(=O)(=O)N3CCCCCC3)c2)c1 | - | - | 9.0 | - | -
CCOC(=O)c1c(C2CC2)csc1NC(=O)COC(=O)CCS(=O)(=O)c1ccc(C)cc1 | - | - | 9.2 | - | -
Cc1ccc(/C=C/C(=O)NCc2ccccn2)o1 | - | 65.5 | - | - | -
CCOc1ccc(NC(=O)Nc2ccccc2SC)cc1 | - | . | - | . | .
CCC(=O)OCCNc1cc(Sc2nc3ccccc3s2)c2nonc2c1[N+](=O)[O-] | - | - | - | 32 | -
Fc1ccc(Oc2ncccn2)c(F)c1 | - | - | - | - | -
Cc1ccc(S(=O)(=O)NNC(=O)C(O)(c2ccccc2C)c2ccccc2C)cc1 | - | - | - | - | -
O=C(c1ccco1)N1CCN(c2c([N+](=O)[O-])nn(-c3cccc(Cl)c3)[n+]2[O-])CC1 | - | - | - | . | .
c1ccn2cc(-c3ccc4c(c3)OCCO4)nc2c1 | - | 71 | - | . | .
COc1ccc(CNC(=O)c2cc(-c3ccccc3OC)on2)cc1 | - | . | 8.6 | - | -
Cc1nc2ccc(NC(=O)c3ccc(Cl)c([N+](=O)[O-])c3)cc2s1 | - | . | - | - | -
O=C(O)c1cccc(NC(=S)N/N=C/c2ccccn2)c1 | - | . | - | . | .
CCOC(=O)COc1ccc2ccccc2c1/C=C/[N+](=O)[O-] | - | - | - | 39 | -
COC(=O)c1sccc1NC(=O)Nc1cccc(F)c1 | - | - | - | . | .
COc1ccc(-c2n(Cc3ccccc3)c3ccccc3[n+]2Cc2ccccc2)cc1 | - | - | - | . | .
Cc1cc(=O)oc2cc(OCC(=O)OCC(=O)Nc3ccccc3F)ccc12 | - | - | - | . | .
COc1ccc(NC(=O)CSc2nnc(-c3ccccc3Cl)n2Cc2ccco2)c(OC)c1 | - | - | - | - | -
Cc1oc2c(cc(NS(=O)(=O)c3ccc4c5c(cccc35)C(=O)N4)c3ccccc32)c1C(=O)OC(C)C | - | - | 9.2 | - | -
O=C(c1sc(N2CCOCC2)nc1-c1ccccc1)N1CCCCC1 | - | - | - | - | -
Cc1ccc(CC(=O)Nc2ccc(F)c([N+](=O)[O-])c2)cc1C | - | - | - | . | .
O=C(c1cc(COc2c(F)cccc2F)on1)N1CCC(c2ccccc2F)C1 (stereo not given) | - | . | - | . | .
Cc1cccc(OCCn2c(=S)[nH]c3ccccc32)c1 | 11 | - | - | . | -
SMILES | HMGR II inh | Insulin prom inh | RAM inhibit | Yeast life ext | BB579 growth dn
CCOC(=O)CCc1c(C)n[nH]c1C | - | - | - | . | .
O=C(NCc1ccc2c(c1)OCO2)c1ccc(COc2cc(Cl)ccc2Cl)o1 | - | . | 9.4 | - | -
NNC(=O)[C@@H]1C[C@@H]1c1ccccc1 | - | - | - | - | -
CC(=O)NC1C(=O)N=C(SCC(=O)NC2CCCCC2)NC1=O (stereo not given) | - | - | - | - | 48
COc1ccc(NC(=S)NNC(=O)CCn2cc([N+](=O)[O-])cn2)cc1 | - | 88 | - | . | .
O=C(Nc1ccccc1-c1nc2ccccc2[nH]1)c1ccc(S(=O)(=O)N2CCCCC2)cc1 | - | . | - | 42 | -
COc1ccc(C(=O)CCC(C)(C)[N+](=O)[O-])cc1 | 11.9 | - | - | . | .
COc1ccc(NC(=O)COC(=O)C23CC4CC(CC(Cl)(C4)C2)C3)c(OC)c1 | - | - | - | . | .
CCOc1cc(NC(=O)c2ccccn2)c(OCC)cc1NC(=O)c1ccccc1 | - | - | 9.7 | . | .
CC(C)CNC(=O)COc1ccc(Sc2ccc(OCC(=O)NCC(C)C)cc2)cc1 | - | - | - | - | -
C=CCN(c1cccc(C(F)(F)F)c1)S(=O)(=O)c1cccc(C(=O)OCC(=O)NC(N)=O)c1 | - | - | 9.1 | - | -
COc1ccc(C)cc1NC(=O)CSc1nnc(COc2ccc(Cl)cc2)n1Cc1ccco1 | - | - | 9.7 | - | -
O=S(=O)(/N=C/c1c(O)ccc2ccccc12)c1cccs1 | - | - | - | 30 | -
COc1ccc(NC(=O)c2csc(Cc3ccc(Cl)cc3)n2)cc1 | - | - | 11 | . | .
